Assay outcomes from PubChem BioAssay.
RanGTP-Impb inh – inhibitors of RanGTP-importin-beta interaction, primary screen, biochemical, FRET, CFP-Ran, YFP-importin-beta, homogeneous; inhibition, % (no concentration beside the values); Ran GTPase (GTP-bound) - importin-beta complex; cell-free CFP-Ran/YFP-importin-beta FRET ratio; AID 2216, 2009; hit rate 1.1% among 300,000;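 active = more than half of the replicate wells show a fall in the fluorescence ratio signal beyond about 16%, limit read from the data, passing the limit was not always enough; inconclusive = exactly half of the replicate wells pass the set limit; inactive = fewer than half of replicates pass the limit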;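 also: 0% = DMSO wells and 100% = Ran loaded with GDP instead of GTP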
Runt-SMMHC FRET – inhibitors of RUNX1 Runt–CBFb-SMMHC binding, primary screen, biochemical, FRET, Cerulean-Runt, Venus-CBFb-SMMHC, uHTS. Runt-related transcription factor 1 (Homo sapiens) + Core-binding factor subunit beta …. Cerulean-Runt/Venus-CBFb-SMMHC FRET ratio 530/480, 1 h. inhibition, % at 20 µM. hit rate 0.74% among 220,000. AID 1434, 2008;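 active = mean inhibition across duplicate retests at 20 µM reaching about 50%, limit read from the data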;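 also: 0% = DMSO wells and 100% = wells with excess untagged CBFb-SMMHC; inhibitors lower the FRET ratio by blocking Runt binding to CBFb-SMMHC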
Target sequence (Q01196 whole entry, looked up): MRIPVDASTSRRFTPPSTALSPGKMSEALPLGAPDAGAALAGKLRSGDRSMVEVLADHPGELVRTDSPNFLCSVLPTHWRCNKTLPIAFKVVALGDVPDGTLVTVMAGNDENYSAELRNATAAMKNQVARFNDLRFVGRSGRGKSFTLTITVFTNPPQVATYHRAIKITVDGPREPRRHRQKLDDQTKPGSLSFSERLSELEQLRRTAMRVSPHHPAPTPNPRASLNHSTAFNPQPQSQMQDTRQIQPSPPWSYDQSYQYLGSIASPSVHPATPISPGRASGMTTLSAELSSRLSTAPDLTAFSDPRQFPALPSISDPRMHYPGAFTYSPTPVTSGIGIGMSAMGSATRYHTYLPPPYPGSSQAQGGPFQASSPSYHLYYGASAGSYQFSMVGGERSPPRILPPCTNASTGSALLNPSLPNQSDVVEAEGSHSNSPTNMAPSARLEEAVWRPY
Target sequence (Q13951 whole entry, looked up): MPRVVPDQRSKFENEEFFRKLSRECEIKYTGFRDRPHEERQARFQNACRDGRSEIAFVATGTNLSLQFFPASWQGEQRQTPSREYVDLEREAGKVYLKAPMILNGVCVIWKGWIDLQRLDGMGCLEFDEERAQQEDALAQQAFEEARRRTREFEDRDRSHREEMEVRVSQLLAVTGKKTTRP
Runt-CBFb FRET – inhibitors of RUNX1 Runt–CBFb binding, primary screen, biochemical, FRET, Cerulean-Runt, Venus-CBFb, uHTS | Runt-related transcription factor 1 (Homo sapiens) + Core-binding factor subunit beta … | Cerulean-Runt/Venus-CBFb FRET ratio 530/480, 1 h | inhibition, % at 20 µM | hit rate 0.46% among 220,000;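 active = inhibition over about 50% at 20 µM in the single-dose screen, limit read from the data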;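 also: 0% = DMSO wells and 100% = excess unlabeled CBFb competitor control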
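test system = Cerulean-Runt domain fusion protein, energy donor | probe or stimulus = Venus-CBFb binding partner, 100 nM | incubation = two 1 h room-temperature incubations shielded from light | detection = fluorescence energy transfer, 422 nm excitation, 530/480 nm emission | measure = loss of energy transfer signal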
Vif inh – HIV Vif self-association inhibitors, primary screen, imaging, HEK293T, single point. HEK293T cells, Vif self-association by quenched fluorescence, 24 h. inhibition, % at 7.49 µM. hit rate 0.35% among 340,000; in the data active = inhibition above about 50%, passing the limit was not always enough; inconclusive = no clear call, values can overlap the other calls; inactive = below about 31%
Rce1 inhib – yeast Rce1p protease inhibitors, primary screen, biochemical, fluorescence, cell-free homogeneous. CAAX prenyl protease 2 (Saccharomyces cerevisiae (strain ATCC 204508 / S288c)), Q03530. calls only. yeast membranes, quenched prenylated peptide cleavage fluorescence. hit rate 0.27% among 290,000;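 active = fall in fluorescence gain of 50% or more versus controls, with final raw signal at or below 3038400; inconclusive = same 50% fall but final raw signal above 3038400; inactive = fall in fluorescence gain under 50%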;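 also: plate controls were neutral control wells for no effect and wells lacking membranes for full effect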
* marks the source's active call; other numbers are inactive results; i = inactive; ? = inconclusive; . = no result given; + = active, no number. This is a sample that favours compounds with a hit; in the whole collection about 1.7% have one here.

SMILES	RanGTP-Impb inh	Runt-SMMHC FRET	Runt-CBFb FRET	Vif inh	Rce1 inhib
O=C(Nc1cc([N+](=O)[O-])c2[nH]c(=O)c3ccccc3c2c1)C(F)(F)F	.	.	.	-7	.
Cn1cc(/C=N/n2cnc3scc(-c4ccc(Cl)cc4)c3c2=O)c2ccccc21	-3	1	1	54*	i
CCOCCCNC(=S)NCCNc1nc2ccc(C)cc2cc1C#N	31*	111*	81*	-1	i
N#Cc1c(N)n(-c2ccccc2N)c2nc3ccccc3nc12	3	7	9	1	.
CCOc1ccc2nc(NS(=O)(=O)Cc3ccccc3)sc2c1	1	0	-1	106*	i
CCOc1ccc(C2N(c3ccc(F)cc3)C(=O)C3CCCN32)cc1OC (stereo unspecified)	21*	0	1	12	i
Cc1ccc(-c2nc(CS(=O)(=O)CC(=O)N3CCN(C)CC3)c(C)o2)cc1	158*	.	.	-6	i
Cc1cc(NC(=O)c2ccccc2Cl)no1	0	-1	0	-5	i
CCOC(=O)c1nnn2c1nc(N1CCOCC1)c1ccccc12	-2	-2	-1	0	+
COC(=O)C1=C(C)OC(N)=C(C#N)C1c1ccccc1F (stereo unspecified)	-15	2	2	-17	i
COc1ccc2c(c1)NC(c1ccc(N(C)C)cc1)c1cccn1-2 (stereo unspecified)	42*	47	21	-5	i
Cc1cccn2c(=O)c3cc(C(N)=S)c(=N)n(CCCN4CCOCC4)c3nc12	-2	88*	4	1	i
Cc1ccc(O)c(N=Cc2sc3ccccc3c2Cl)c1	4	-2	5	-15	i
Cc1cc(C)nc(N(C#N)Cc2cccc(Cl)c2)n1	51*	-1	0	1	i
CC(=O)c1cccc(-c2ccnc3c2CC(C(=O)NCc2ccco2)O3)c1 (stereo unspecified)	.	.	.	54*	.
O=C(CCC1CCCCC1)NCCN1C2=NC[C@H](Cc3ccc(O)cc3)N2C[C@H]1Cc1ccc(O)cc1	16*	-6	0	-3	i
CCOc1ccc(N=C2NC(=O)SC2CC(=O)OC)cc1 (stereo unspecified)	-1	-7	1	-11	i
CCCN(CCC)C(C)C(=O)NCC1(c2ccccc2)CCCC1 (stereo unspecified)	1	-5	-4	7	i
CC1CCN(C(=O)CSC2=NS(=O)(=O)c3cc(F)ccc3N2)CC1	0	.	.	0	i
CCOC(=O)Cc1nnc(NC(=O)CSc2nc3ccccc3[nH]2)s1	?	0	2	-7	i
COc1ccc(NS(=O)(=O)c2ccc(N3CCOCC3)c(NC(=O)C(C)C)c2)cc1	0	-1	1	-3	i
c1ccc(-c2cn3nc(-c4ccccc4)c(-c4ccccc4)nc3n2)cc1	-9	-2	.	157*	i
CC(=O)NC(C)CCc1ccccc1 (stereo unspecified)	3	0	0	1	i
CCOC(=O)N1CCc2c(sc(NC(=O)CCS(=O)(=O)c3ccccc3)c2C(N)=O)C1	-3	.	.	.	i
CCc1cc(=O)[nH]c(-n2[nH]c(-c3ccccc3)cc2=O)n1	1	-1	-1	10	i
SMILES	RanGTP-Impb inh	Runt-SMMHC FRET	Runt-CBFb FRET	Vif inh	Rce1 inhib
CC(c1ccccc1)n1c(N2CCNCC2)nc2c1c(=O)[nH]c(=O)n2C (stereo unspecified)	1	.	.	6	i
O=C(COc1ccc(S(=O)(=O)N2CCOCC2)cc1)NC1CCCC1	7	-4	0	24	i
COc1cc(OC)cc(C(=O)Oc2c(CN3CCOCC3)cc(Cl)c3cccnc23)c1	?	1	-2	6	.
CCc1ccc(-c2cc(C(=O)NCc3ccccn3)c3ccccc3n2)cc1	?	0	-8	-14	i
COc1ccc(C2N(Cc3ccccc3)CCN2Cc2ccccc2)cc1[N+](=O)[O-]	-3	-1	0	-9	i
COc1ccc(C=C(C(=O)O)c2ccc(OC)cc2)cc1	.	.	.	6	.
O=C1OCCC1=COCCCCCOC=C1CCOC1=O	.	.	.	71*	.
CCOc1cc(/C=C(\C#N)C(=O)Nc2cccc(C(=O)O)c2)ccc1OCc1ccccc1Cl	78*	.	.	-4	.
COc1ccccc1NC(=O)CNC(=O)c1ccccc1C	24*	0	1	11	i
Cc1cc(C)nc(N(C#N)Cc2ccc(Cl)cc2)n1	-1	1	1	0	i
Cc1cccc(NC(=O)CSc2cc(C)c(C#N)c3nc4ccccc4n23)c1	0	80*	30	-2	i
COc1ccc2c(C=O)cn(C)c2c1	-1	-3	-2	-2	i
FC(F)(F)c1cc(-c2cccs2)nc2cc(-c3ccccc3)nn12	46*	-3	2	-8	i
COc1ccc(-c2cc3ccc(OCc4nn[nH]n4)cc3oc2=O)cc1OC	.	32	14	5	+
CN1CCc2c(sc(NC(=O)c3ccc4ccccc4c3)c2C(N)=O)C1	.	.	.	-13	i
Cc1nc2nc(-c3ccc(Cl)cc3)cn2nc1C	78*	57*	61*	-2	i
c1ccc(CSc2nnc(Cc3ccccc3)o2)cc1	0	-2	1	1	i
CCN1C(=NCC(C)C)N[C@@H](c2cccc(F)c2)C(C(=O)OC)=C1C	4	.	.	-5	i
N#CC1=C(N)SC(N)=C(C#N)C1c1ccnc2ccccc12	23*	20	20	-6	i
O=C(NC(=O)N1CCN(c2ccccc2F)CC1)c1ccccc1	3	-2	1	88*	i
COC(=O)c1sccc1NC(=O)c1ccc(C)cc1	4	.	.	7	i
CCN(CC(=O)Nc1ccc(NC(C)=O)cc1)C(=O)c1ccc(COc2ccc(C(C)(C)C)cc2)cc1	.	.	.	-18	.
CCN1CCC2(CC1)C(C#N)=C(N)Oc1c2sc2nc(C)cc(C)c12	28*	34	7	3	i
O=S(=O)(c1ccccc1)c1cnn2c(C(F)(F)F)cc(-c3ccc(F)cc3)nc12	2	35	6	0	+
COc1ccc(C(=O)Nc2cc(OC)c(NC(=O)Nc3ccccc3)cc2OC)cc1	.	.	.	73*	.
COc1ccc(OC)c(CN2CCN(Cc3cc(=O)oc4cc(O)ccc34)CC2)c1	61*	.	.	0	i
COc1ccc(N2CCN(C(=O)c3oc4ccccc4c3NC(=O)CCc3cc(OC)no3)CC2)cc1	-1	.	.	5	i
